Measurements as given in ChEMBL document CHEMBL5352453, “Hit-to-lead optimization of a 2-aminobenzimidazole series as new candidates for chagas disease” (Eur J Med Chem, 2023).

Tests used:
[1] = Selectivity index, ratio of CC50 for cytotoxicity against human MRC5 cells to EC50 for Trypanosoma cruzi Tulahuen CL2 amastigotes expressing beta galactosidase infected in human MRC5 cells; format: toxicity, cell-based; settings: read-out: Selectivity Index
Procedure, shortened: (§1)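 T. cruzi Tulahuen CL2 β-galactosidase strain grown in MRC-5 cells (MEM, 5% heat-inactivated FCS, 37 °C, 5% CO2). MRC-5 cells (4 x 10^3/well) plus parasites (4 x 10^4/well) exposed 7 days to 4-fold dilutions from 64 µM down; final DMSO <1%. CPRG with Nonidet added, absorbance at 540 nm after 4 h. IC50 calculated against untreated-infected (100%) and non-infected (0%) controls. SI = MRC-5 CC50/IC50.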

Trypanosoma cruzi = test: Antitrypanosomal activity against Trypanosoma cruzi Tulahuen CL2 amastigotes expressing beta galactosidase infected in human MRC5 cells assessed as reduction in parasite burden using chlorophenol red beta-D-galactopyranoside as substrate and measured after 7 days by spectrophotometric analysis; format: functional, organism-based; settings: Tulahuen CL2, MRC5, 168 h; procedure, shortened: as §1
[2] = Metabolic stability in CD1 mouse liver microsomes assessed as intrinsic clearance measured upto 60 mins by LC-MS/MS analysis; format: ADME; settings: read-out: CLH
Procedure, shortened: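 CD1 mouse liver microsomes at 0.25 mg/mL, compound at 0.5 µM, pH 7.4, 37 °C, started with NADPH. Sampled at 0, 5, 10, 20, 30 and 60 min and quenched with acetonitrile:methanol containing tolbutamide. Measured by LC-MS/MS; CLint (k × 1000/0.25, µL/min/mg) derived by non-linear regression of % remaining over time.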

| SMILES | selectivity ratio [1] | IC50 (Trypanosoma cruzi) | microsomal CLint [2] |
| --- | --- | --- | --- |
| CCCn1c(NC(=O)c2ccc(C(F)(F)F)nc2)nc2cccnc21 | 15 | 3.2 µM | – |
| O=C(Nc1nc2cc(F)cnc2n1CC(F)(F)F)c1ccc(C(F)(F)F)nc1 | 6 | 0.15 µM | 113 µL/min/mg |
| CCCn1c(NC(=O)Cc2ccc(Cl)cc2)nc2ccc(C#N)cc21 | > 3 | 24 µM | 226 µL/min/mg |
| Cn1nccc1C(=O)Nc1nc2cccnc2n1CC(F)(F)F | 2 | 3.9 µM | 119 µL/min/mg |
| CCCn1c(NC(=O)c2cccnc2)nc2cccnc21 | > 15 | 4.4 µM | 275 µL/min/mg |
| N#Cc1ccc2nc(NC(=O)c3ncc(F)cc3F)n(CC(F)(F)F)c2c1 | 3 | 17 µM | 253 µL/min/mg |
| O=C(Cc1ccc(Cl)cc1)Nc1nc2ccccc2[nH]1 | – | > 64 µM | – |
| COCCn1c(NC(=O)c2ccc(C(F)(F)F)nc2)nc2ccc(C#N)cc21 | 1 | 64 µM | – |
| Cc1ccc(C(=O)Nc2nc3ccc(C#N)cc3n2CC(F)(F)F)cn1 | 1 | 64 µM | – |
| Cn1nccc1C(=O)Nc1nc2cc(CO)ccc2n1CC(F)(F)F | 1 | 64 µM | – |
| CCCn1c(NC(=O)Cc2ccc(F)cc2)nc2c(F)cccc21 | 1 | > 64 µM | 715 µL/min/mg |
| N#Cc1ccc2nc(NC(=O)c3ccccn3)n(CC(F)(F)F)c2c1 | > 7 | 9.3 µM | 236 µL/min/mg |
| Cn1nccc1C(=O)Nc1nc2cc(CN3CCCC3)ccc2n1CC(F)(F)F | 2 | 8.1 µM | 23 µL/min/mg |
| COc1ccc(C(=O)Nc2nc3ccc(C#N)cc3n2CC(F)(F)F)cn1 | > 28 | 2.3 µM | 170 µL/min/mg |
| Cn1nccc1C(=O)Nc1nc2cc(F)cnc2n1CC(F)(F)F | 3 | 0.84 µM | 44 µL/min/mg |
| N#Cc1ccc2nc(NC(=O)c3ccn(C4CC4)n3)n(CC(F)(F)F)c2c1 | > 15 | 4.3 µM | 299 µL/min/mg |
| O=C(Cc1ccc(Cl)cc1)Nc1nc2ccccc2s1 | – | > 64 µM | – |
| CCCn1c(NC(=O)Cc2ccc(F)cc2)nc2ccc(C(=O)N3CCCC3)cc21 | > 8 | 8.5 µM | – |

| SMILES | selectivity ratio [1] | IC50 (Trypanosoma cruzi) | microsomal CLint [2] |
| --- | --- | --- | --- |
| O=C(Nc1nc2cc(F)ccc2n1C1CCOCC1)c1ccc(C(F)(F)F)nc1 | > 2 | 35 µM | 23 µL/min/mg |
| Cn1cc(C(=O)Nc2nc3ccc(C#N)cc3n2CC(F)(F)F)cn1 | 1 | 64 µM | – |
| Cn1nc(C(F)(F)F)cc1C(=O)Nc1nc2cncnc2n1CC(F)(F)F | 7 | 0.59 µM | – |
| CCCn1c(NC(=O)Cc2cc(F)ccc2F)nc2cc(F)c(F)cc21 | 52 | 0.58 µM | 389 µL/min/mg |
| O=C(Nc1nc2ccc(F)cc2n1C1CC1)c1cccnc1 | > 2 | 34 µM | 160 µL/min/mg |
| O=C(Nc1nc2cncnc2n1CC(F)(F)F)c1cc(C(F)(F)F)n[nH]1 | 4 | 7.5 µM | – |
| N#Cc1ccc2nc(NC(=O)Cn3cccn3)n(CC(F)(F)F)c2c1 | 9 | 6.6 µM | 36 µL/min/mg |
| CCCn1ccnc1NC(=O)Cc1ccc(F)cc1 | – | 35 µM | – |
| N#Cc1ccc2nc(NC(=O)c3ccc(C(F)(F)F)nc3)n(C3CC3)c2c1 | – | > 64 µM | 1350 µL/min/mg |
| Cn1ncc(C(=O)Nc2nc3ccc(C#N)cc3n2CC(F)(F)F)n1 | 1 | 64 µM | – |
| CCCn1c(NC(=O)Cc2ccc(F)cc2)nc2ccc(C(=O)OC)cc21 | 35 | 0.53 µM | 1250 µL/min/mg |
| N#Cc1ccc2nc(NC(=O)c3ccnc(C(F)(F)F)c3)n(CC(F)F)c2c1 | 24 | 0.51 µM | – |
| Cn1nccc1C(=O)Nc1nc2cc(-c3ncco3)ccc2n1CC(F)(F)F | 1 | 38 µM | 52.7 µL/min/mg |
| Cn1nccc1C(=O)Nc1nc2ccc(C#N)cc2n1CC(F)(F)F | 8 | 1.6 µM | 20 µL/min/mg |
| Cn1nc(C(=O)Nc2nc3ccc(C#N)cc3n2CC(F)(F)F)cc1C(F)(F)F | 1 | 64 µM | 77 µL/min/mg |
| CCCn1c(NC(=O)Cc2ccc(F)cc2)nc2ccc(C(=O)NC)cc21 | 1 | 34 µM | 66 µL/min/mg |
| CC(=O)N1CCC(n2c(NC(=O)c3ccnn3C)nc3ccc(C#N)cc32)CC1 | 1 | 64 µM | 23 µL/min/mg |
